Active and inactive are the calls of the source. The calls are words filed in the database; no cut-off is given here.
Tests used:
[1] = Effect on HPRT mRNA expression in human SW480 cells at 4 uM incubated for 24 hrs by qPCR analysis relative to control; assay type: ADME, cell-based; details: read-out: FC
Outline: (§1)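 SW480 cells at 1 × 10^6/mL were treated with inhibitor for 24 h. Total RNA was extracted with TRIzol and cDNA made by first-strand synthesis. SYBR green qPCR used human HPRT primers, with CT values normalised to GAPDH as internal reference. Performed in triplicate.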

[2] = Effect on HPRT mRNA expression in human SW480 cells at 2 uM incubated for 24 hrs by qPCR analysis relative to control; assay type: ADME, cell-based; details: read-out: FC; outline: as §1
[3] = Inhibition of protein interaction between beta-catenin K181A mutant (unknown origin)/N-terminal biotinylated human BCL9 ( 350 to 375 residues) incubated for 1 hr by Alpha-screen competitive inhibition assay
[4] = target: T1, beta-catenin-B-cell lymphoma 9 protein complex (Homo sapiens) (UniProt P35222+O00512); assay: Inhibition of protein interaction between beta-catenin /BCL9 in human SW480 cells assessed as reduction in Wnt target genes by measuring cyclin D1 mRNA expression incubated for 24 hrs by qPCR analysis; assay type: cell-based
Outline: (§2)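 SW480 cells at 1 × 10^6/mL were treated with a range of inhibitor concentrations for 24 h. Total RNA was extracted with TRIzol and reverse-transcribed to cDNA. SYBR Green qPCR was run for Axin2, LEF1 and cyclin D1, with HPRT as a non-target housekeeping gene. CT values were normalized to GAPDH. Triplicate.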

[5] = target: T1, beta-catenin-B-cell lymphoma 9 protein complex (Homo sapiens); assay: Inhibition of protein interaction between beta-catenin /BCL9 in human SW480 cells assessed as reduction in Wnt target genes by measuring Axin2 mRNA expression incubated for 24 hrs by qPCR analysis; assay type: cell-based; outline: as §2
[6] = Inhibition of protein interaction between beta-catenin D145A/E155A mutant (unknown origin)/N-terminal biotinylated human BCL9 ( 350 to 375 residues) incubated for 1 hr by Alpha-screen competitive inhibition assay
[7] = Inhibition of protein interaction between beta-catenin D145A mutant (unknown origin)/N-terminal biotinylated human BCL9 ( 350 to 375 residues) incubated for 1 hr by Alpha-screen competitive inhibition assay
[8] = target: T1, beta-catenin-B-cell lymphoma 9 protein complex (Homo sapiens); assay: Inhibition of protein interaction between beta-catenin /BCL9 in human SW480 cells assessed as reduction in active form of beta-catenin expression incubated for 24 hrs by Western blot analysis; assay type: cell-based
Outline: (§3)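 SW480 cells at 1 × 10^6 cells/mL were treated with a range of inhibitor concentrations for 24 h. Cells were lysed in Tris/NaCl/NP-40/deoxycholate/SDS buffer with protease inhibitors. Lysates were run on 8% SDS-PAGE and blotted to nitrocellulose. Blots were probed overnight at 4 °C for total β-catenin (mostly the E-cadherin-bound pool), active β-catenin (dephosphorylated S37/T41), cyclin D1, c-myc and β-tubulin. Detection used infrared secondary antibodies. Duplicate.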

[9] = target: T1, beta-catenin-B-cell lymphoma 9 protein complex (Homo sapiens); assay: Inhibition of protein interaction between beta-catenin /BCL9 in human SW480 cells assessed as reduction in Wnt target genes by measuring LEF1 mRNA expression incubated for 24 hrs by qPCR analysis; assay type: cell-based; outline: as §2
[10] = Effect on HPRT mRNA expression in human SW480 cells at 1 uM incubated for 24 hrs by qPCR analysis relative to control; assay type: ADME, cell-based; details: read-out: FC; outline: as §1
[11] = test system: SW480; assay: Effect on E-cadherin-bound beta-catenin levels in human SW480 cells at 25 to 100 uM incubated for 24 hrs by Western blot analysis; assay type: functional, cell-based; details: dose 25-100 µM; outline: as §3

Structure (SMILES) | fold induction at 4 µM [1] | fold induction at 2 µM [2] | Ki [3] | inhibition [4] | inhibition [5] | Ki [6] | Ki [7] | inhibition [8] | inhibition [9] | fold induction at 1 µM [10] | Activity [11]
Cc1cc(F)ccc1-c1cc(NC(=O)c2ccc(O[C@H]3CCNC3)c(-c3ccc(F)c(F)c3)c2)ccc1O[C@H]1CCNC1.Cl.Cl | 0.136 | 0.166 |  |  |  |  |  |  |  |  | 
Cl.Cl.O=C(Nc1ccc(O[C@H]2CCNC2)c(-c2ccc(F)cc2)c1)c1ccc(O[C@H]2CCNC2)c(-c2ccc3ccsc3c2)c1 | 1.04 | 1.21 | 1.7 µM | Dose-dependent effect | Dose-dependent effect | 12 µM | 4.2 µM | Dose-dependent effect | Dose-dependent effect | 1.09 | 
Cl.Cl.O=C(Nc1ccc(O[C@H]2CCNC2)c(-c2ccc(F)cc2)c1)c1ccc(O[C@H]2CCNC2)c(-c2ccc(F)c(F)c2)c1 |  |  |  | Dose-dependent effect | Dose-dependent effect |  |  |  | Dose-dependent effect |  | 
Cl.Cl.O=C(Nc1ccc(O[C@@H]2CCNC2)c(-c2cccc(-c3nn[nH]n3)c2)c1)c1ccc(O[C@H]2CCNC2)c(-c2ccc(F)c(F)c2)c1 |  |  | 4.1 µM | Dose-dependent effect | Dose-dependent effect | 12 µM | 3 µM | Dose-dependent effect | Dose-dependent effect |  | inactive

From ChEMBL document CHEMBL4680104, “Structure-Based Optimization of Small-Molecule Inhibitors for the β-Catenin/B-Cell Lymphoma 9 Protein-Protein Interaction” (J Med Chem, 2018)
